According to ChEMBL document CHEMBL1152954, “Discovery, characterization and comparison of inhibitors of Bacillus anthracis and Staphylococcus aureus replicative DNA helicases” (Bioorg Med Chem, 2009):
pIC50, pKi: −log10 of the molar value. ≈ marks a conversion by molar mass, not a printed value. Calls of active or inactive are those of the source. No cut-off for these calls is given here.

What was measured:
Bacillus subtilis [1] = test: Antibacterial activity against Bacillus subtilis BD54 by broth microdilution method; format: functional
Staphylococcus aureus [2] = test: Antibacterial activity against Staphylococcus aureus ATCC 25923 by broth microdilution method; format: functional
DnaC helicase = biological target: T1, DnaC helicase (Staphylococcus aureus, UniProt Q9AQH7); test: Inhibition of Staphylococcus aureus Smith DNA helicase DnaC assessed as strand unwinding after 30 mins by FRET assay
T1 sequence (Q9AQH7 whole entry): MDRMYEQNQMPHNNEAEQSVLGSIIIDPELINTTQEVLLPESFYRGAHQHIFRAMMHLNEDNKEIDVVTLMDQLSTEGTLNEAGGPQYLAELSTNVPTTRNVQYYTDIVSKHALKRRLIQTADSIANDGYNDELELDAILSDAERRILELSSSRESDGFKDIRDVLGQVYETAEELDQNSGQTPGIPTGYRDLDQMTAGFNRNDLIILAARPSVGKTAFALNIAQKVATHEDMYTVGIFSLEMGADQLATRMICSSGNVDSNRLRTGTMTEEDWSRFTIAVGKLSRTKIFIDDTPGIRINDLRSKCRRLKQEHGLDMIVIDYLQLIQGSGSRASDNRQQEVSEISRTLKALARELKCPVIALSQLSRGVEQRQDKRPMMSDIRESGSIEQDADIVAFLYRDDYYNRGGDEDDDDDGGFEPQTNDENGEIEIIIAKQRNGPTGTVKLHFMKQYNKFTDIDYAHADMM

Bacillus thuringiensis = test: Antibacterial activity against Bacillus thuringiensis ATCC 10792 by broth microdilution method; format: functional
HeLa = test: Cytotoxicity against human HeLa cells by MTT assay; format: cell-based
Escherichia coli [3] = test: Antibacterial activity against Escherichia coli 700 expressing […] gene by broth microdilution method; format: functional
Priestia megaterium = test: Antibacterial activity against Bacillus megaterium ATCC 12872 by broth microdilution method; format: functional
Bacillus licheniformis = test: Antibacterial activity against Bacillus licheniformis ATCC 14580 by broth microdilution method; format: functional; settings: DSM 13=ATCC 14580
Enterococcus faecalis [4] = test: Antibacterial activity against Enterococcus faecalis ATCC 29212 by broth microdilution method; format: functional
[5] = tested on: Geobacillus stearothermophilus; test: Antibacterial activity against Bacillus stearothermophilus ATCC 12980 by broth microdilution method; format: functional
[6] = Selectivity ratio of IC50 for Staphylococcus aureus Smith DNA helicase DnaC to IC50 for Bacillus anthracis DNA helicase DnaB
Bacillus anthracis [7] = test: Antibacterial activity against Bacillus anthracis Sterne by broth microdilution method; format: functional
Staphylococcus aureus [8] = test: Antibacterial activity against Staphylococcus aureus Smith by broth microdilution method; format: functional
Escherichia coli [9] = test: Antibacterial activity against TolC deficient Escherichia coli 701 by broth microdilution method; format: functional
Bacillus subtilis [10] = test: Inhibition of Bacillus subtilis DNA gyrase up to 50 uM by gel mobility assay
Method in brief: (§1)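 B. subtilis DNA gyrase activity measured by a published gel mobility assay; compounds tested up to 50 μM.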

Enterococcus faecalis [11] = test: Antibacterial activity against vancomycin-resistant Enterococcus faecalis ATCC 51575 by broth microdilution method; format: functional
Staphylococcus aureus [12] = test: Antibacterial activity against methicillin-resistant Staphylococcus aureus isolate 1094 by broth microdilution method; format: functional
Bacillus anthracis [13] = test: Antibacterial activity against permeabilized polA-deficient Bacillus anthracis Sterne assessed as inhibition of DNA replication by cell based assay; format: functional, organism-based
Method in brief: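 ATP-dependent DNA replication measured in permeabilized ΔpolA B. anthracis Sterne cells by a modified Brown et al. method, testing whether compounds block an intact replisome.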

Bacillus cereus = test: Antibacterial activity against Bacillus cereus ATCC 4342 by broth microdilution method; format: functional
[14] = Inhibition of Bacillus anthracis DNA helicase DnaB by Dixon plot analysis in presence of annealed oligonucleotide substrate
Method in brief: (§2)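 FRET strand-unwinding assay with purified B. anthracis helicase, 6-FAM/BHQ1 annealed 60-mer duplex, pH 7.9 Tris, 2 mM MgCl2, 25 mM NaCl, 0.01% Triton X-100, 2.5 mM ATP, room temperature 30 min. Oligo substrate and inhibitor concentrations varied; Ki taken from a Dixon plot.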

Bacillus anthracis [15] = test: Antibacterial activity against Bacillus anthracis Sterne at 4 times MIC within 5.5 hrs; format: functional, organism-based
Bacillus anthracis [16] = test: Inhibition of single strand DNA-stimulated ATPase activity of Bacillus anthracis DNA helicase DnaB at 100 uM
Method in brief: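 ssDNA-stimulated ATPase of B. anthracis helicase assayed with 100 μM inhibitor, 0.5 mM ATP and 200 pmole M13mp19 single-stranded DNA.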

Bacillus anthracis [17] = test: Inhibition of Bacillus anthracis DNA helicase DnaB by competitive inhibition assay in presence of ATP
Method in brief: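 Helicase FRET unwinding kinetics with B. anthracis enzyme, varying both ATP (0.625, 1.25, 2.5 mM and higher) and inhibitor concentrations; analysed by Dixon plot (1/V vs [I]).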

Bacillus anthracis [18] = test: Inhibition of Bacillus anthracis DNA helicase DnaB by Lineweaver-Burke plot analysis in presence of DNA substrate; method in brief: as §2
[19] = Inhibition of Bacillus subtilis DNA gyrase by gel mobility assay; method in brief: as §1
Bacillus subtilis [20] = test: Inhibition of Bacillus subtilis class C DNA polymerase 3
Method in brief: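 B. subtilis Pol IIIC polymerase assay in 96-well format on DNase-activated chromosomal DNA substrate, which needs no helicase function.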

Structure (SMILES)	pIC50 (DnaC helicase)	CC50 (HeLa)	MIC (Bacillus anthracis [7])	MIC (Staphylococcus aureus [8])	pIC50 (Bacillus anthracis [13])	other results
Cc1c(CCC(=O)O)c(=O)oc2c(C)c(OCc3cccc4ccccc34)ccc12	4.19	6 µM	6 µM (≈ 2.41 µg/mL)	> 100 µM	3.97	MIC (Bacillus subtilis [1]): 15.1 µg/mL (≈ 37.5 µM); MIC (Staphylococcus aureus [2]): 2.5 µg/mL (≈ 6.21 µM); MIC (Bacillus thuringiensis): 2.5 µg/mL (≈ 6.21 µM); MIC (Escherichia coli [3]): > 40 µg/mL; MIC (Priestia megaterium): > 40 µg/mL; MIC (Bacillus licheniformis): 2.5 µg/mL (≈ 6.21 µM); MIC (Enterococcus faecalis [4]): > 40 µg/mL; MIC [5]: 5 µg/mL (≈ 12.4 µM); Ratio IC50 [6]: 2; MIC (Escherichia coli [9]): > 40 µg/mL; inhibition (Bacillus subtilis [10]): inactive; MIC (Enterococcus faecalis [11]): > 40 µg/mL; MIC (Staphylococcus aureus [12]): 5 µg/mL (≈ 12.4 µM); MIC (Bacillus cereus): 2.5 µg/mL (≈ 6.21 µM)
Cc1ccc(C)n1-c1ccc(C(=O)O)c(O)c1	–	> 100 µM	50 µM (≈ 11.6 µg/mL)	50 µM (≈ 11.6 µg/mL)	< 4.00	–
COc1cc(/C=C2\SC(=S)N(c3cccc(C(F)(F)F)c3)C2=O)cc(OC)c1O	5.40	> 100 µM	> 100 µM	> 100 µM	4.02	–
Cc1c(CCC(=O)O)c(=O)oc2c(C)c(OCc3ccc(Br)cc3F)ccc12	3.74	> 100 µM	10 µM (≈ 4.49 µg/mL)	> 100 µM	4.60	MIC (Bacillus subtilis [1]): 4.2 µg/mL (≈ 9.35 µM); pKi [14]: 5.10; MIC (Staphylococcus aureus [2]): 11.2 µg/mL (≈ 24.9 µM); MIC (Bacillus thuringiensis): 2.8 µg/mL (≈ 6.23 µM); MIC (Escherichia coli [3]): > 45 µg/mL; MIC (Priestia megaterium): > 45 µg/mL; MIC (Bacillus licheniformis): 2.8 µg/mL (≈ 6.23 µM); MIC (Enterococcus faecalis [4]): > 45 µg/mL; MIC [5]: 5.6 µg/mL (≈ 12.5 µM); Activity (Bacillus anthracis [15]): Active; Ratio IC50 [6]: 2; inhibition (Bacillus anthracis [16]): 16%; MIC (Escherichia coli [9]): > 45 µg/mL; inhibition (Bacillus subtilis [10]): inactive; inhibition (Bacillus anthracis [17]): Active; MIC (Enterococcus faecalis [11]): > 45 µg/mL; MIC (Staphylococcus aureus [12]): > 45 µg/mL; MIC (Bacillus cereus): 2.8 µg/mL (≈ 6.23 µM); inhibition (Bacillus anthracis [18]): Active
COc1cc(/C=C2\SC(=S)N(c3ccc([N+](=O)[O-])cc3)C2=O)cc(OC)c1O	6.15	11 µM	> 100 µM	> 100 µM	–	–
Cc1ccc(C)n1-c1ccc(SCC(=O)O)cc1	5.40	> 100 µM	> 100 µM	> 100 µM	–	–
Cn1c(SCc2cc(=O)oc3cc(O)c(O)cc23)nc2ccccc21	4.82	35 µM	55 µM (≈ 19.5 µg/mL)	23 µM (≈ 8.15 µg/mL)	4.00	Ratio IC50 [6]: 2
CO[C@@H]1[C@@H](OC(=O)c2ccc(C)[nH]2)[C@@H](O)[C@@H](Oc2ccc3c(O)c(NC(=O)c4c[nH]c(C(=O)Nc5c(O)c6ccc(O[C@H]7OC(C)(C)[C@H](OC)[C@@H](OC(=O)c8ccc(C)[nH]8)[C@H]7O)c(C)c6oc5=O)c4C)c(=O)oc3c2C)OC1(C)C [COUMERMYCIN]	–	–	–	–	–	pIC50 [19]: > 6.00
Cc1c(Cc2ccccc2)c(=O)oc2c(O)c(O)ccc12	4.38	10 µM	20 µM (≈ 5.65 µg/mL)	24 µM (≈ 6.78 µg/mL)	5.00	Ratio IC50 [6]: 2
Nn1c(Cc2ccccc2F)nnc1SCc1cc(=O)oc2cc(O)c(O)cc12	4.82	> 100 µM	> 100 µM	> 100 µM	4.00	Ratio IC50 [6]: 2
COc1cc(/C=C2\SC(=S)N(c3cccc(Cl)c3)C2=O)cc(OC)c1O	5.52	> 100 µM	> 100 µM	> 100 µM	4.52	–
COc1cc(/C=C2\SC(=S)N(c3ccc(Cl)cc3)C2=O)cc(OC)c1O	5.70	> 100 µM	> 100 µM	> 100 µM	4.14	–
COc1cc(C(=O)Nc2nc3ccc(S(=O)(=O)N4CCOCC4)cc3s2)cc(OC)c1OC	4.82	70 µM	> 100 µM	> 100 µM	< 4.00	inhibition (Bacillus subtilis [20]): inactive
Cc1noc(NS(=O)(=O)c2ccc(NC(=O)CSc3nnc(-c4ccccc4)c(-c4ccccc4)n3)cc2)c1C	4.33	68 µM	50 µM (≈ 28.6 µg/mL)	75 µM (≈ 43 µg/mL)	4.21	MIC (Bacillus subtilis [1]): > 60 µg/mL; MIC (Staphylococcus aureus [2]): 43 µg/mL (≈ 75.1 µM); MIC (Bacillus thuringiensis): 57.3 µg/mL (≈ 100 µM); MIC (Escherichia coli [3]): > 60 µg/mL; MIC (Priestia megaterium): 57.3 µg/mL (≈ 100 µM); MIC (Bacillus licheniformis): 57.3 µg/mL (≈ 100 µM); MIC (Enterococcus faecalis [4]): > 60 µg/mL; MIC [5]: 57.3 µg/mL (≈ 100 µM); MIC (Escherichia coli [9]): 28.7 µg/mL (≈ 50.1 µM); inhibition (Bacillus subtilis [10]): inactive; MIC (Enterococcus faecalis [11]): > 60 µg/mL; MIC (Staphylococcus aureus [12]): 57.3 µg/mL (≈ 100 µM); MIC (Bacillus cereus): 57.3 µg/mL (≈ 100 µM)
CCOc1ccccc1C(=O)Nc1nc2ccc(S(N)(=O)=O)cc2s1	4.25	10 µM	> 100 µM	> 100 µM	< 4.00	inhibition (Bacillus subtilis [20]): inactive
CCC1(C)Cc2ccccc2-c2[nH]c3nnc(S)n3c(=O)c21 (centres undefined)	< 4.00	80 µM	30 µM (≈ 9.37 µg/mL)	> 100 µM	4.57	–
Cc1nc(-c2c[nH]c(C(=O)O)c2)cs1	4.92	> 100 µM	> 100 µM	> 100 µM	< 4.00	–
COc1ccc(Nc2nc(N)nc(-c3cc4ccccc4o3)n2)cc1	4.68	4 µM	> 100 µM	> 100 µM	< 4.00	–
Oc1ccc(O)c(-c2ccc(-c3nnc(S)o3)o2)c1	< 4.00	66 µM	25 µM (≈ 6.91 µg/mL)	> 100 µM	< 4.00	–
